Source: ChEMBL document CHEMBL3352070, “Dammarane triterpenes as potential SIRT1 activators from the leaves of Panax ginseng” (J Nat Prod, 2014)
Active and inactive are the calls of the source. The calls are words filed in the database; no cut-off is given here.

Columns and labels:
[1] = biological target: T1, NAD-dependent protein deacetylase sirtuin-1 (Homo sapiens) (UniProt Q96EB6); test: Activation of flag-tagged SIRT1 (unknown origin) expressed in HEK293 cells after 12 hrs by SIRT1-p53 luciferase reporter gene based assay; type: cell-based
T1 sequence (whole entry): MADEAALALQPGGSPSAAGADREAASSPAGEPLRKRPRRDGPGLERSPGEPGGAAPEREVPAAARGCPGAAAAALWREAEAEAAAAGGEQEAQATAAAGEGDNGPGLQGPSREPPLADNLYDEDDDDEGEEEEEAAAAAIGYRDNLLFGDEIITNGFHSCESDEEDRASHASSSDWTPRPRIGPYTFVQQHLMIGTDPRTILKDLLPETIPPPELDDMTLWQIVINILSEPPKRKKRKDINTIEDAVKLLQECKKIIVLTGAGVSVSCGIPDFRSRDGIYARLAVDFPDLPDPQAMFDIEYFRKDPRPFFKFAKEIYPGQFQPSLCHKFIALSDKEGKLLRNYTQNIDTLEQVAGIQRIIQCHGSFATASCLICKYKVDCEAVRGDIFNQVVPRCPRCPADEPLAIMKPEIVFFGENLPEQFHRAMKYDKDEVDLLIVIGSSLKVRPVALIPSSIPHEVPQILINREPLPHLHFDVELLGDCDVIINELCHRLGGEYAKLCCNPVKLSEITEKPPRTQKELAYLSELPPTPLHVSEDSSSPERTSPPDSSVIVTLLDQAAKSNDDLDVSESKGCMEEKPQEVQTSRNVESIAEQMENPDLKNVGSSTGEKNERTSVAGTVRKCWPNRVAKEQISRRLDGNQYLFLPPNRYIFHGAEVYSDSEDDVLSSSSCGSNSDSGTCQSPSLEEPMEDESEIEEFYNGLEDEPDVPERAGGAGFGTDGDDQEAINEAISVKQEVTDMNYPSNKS

[2] = biological target: T1, NAD-dependent protein deacetylase sirtuin-1 (Homo sapiens); test: Activation of SIRT1 (unknown origin) expressed in HEK293 cells assessed as increase in NAD+/NADH ratio at 10 to 20 ug/mL after 12 hrs; type: cell-based
Procedure, shortened: (§1)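 HEK293 cells grown in DMEM with 10% FBS at 37 °C, 5% CO2, and treated with compound for 12 h. NAD+/NADH ratio measured in whole-cell extracts with a red-fluorescence NAD/NADH quantitation kit.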

[3] = biological target: T1, NAD-dependent protein deacetylase sirtuin-1 (Homo sapiens); test: Activation of SIRT1 (unknown origin) at 10 to 20 ug/mL using Fluor de Lys-SIRT1 peptide by in vitro enzyme-based SIRT1-NAD/NADH assay
Procedure, shortened: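 SIRT1 enzyme at 0.02 U/μL in Tris-HCl pH 8.0 buffer with BSA, MgCl2, KCl and NaCl, preincubated with compound for 5 min at room temperature. Reaction started with 500 μM NAD+ and 100 μM Fluor de Lys-SIRT1 substrate (stock solution), run 1 h at room temperature. Quenched with Developer II plus 2 mM nicotinamide for 30 min, then fluorescence read at ex 360/em 450 nm. DMSO and no-enzyme controls.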

[4] = biological target: T1, NAD-dependent protein deacetylase sirtuin-1 (Homo sapiens); test: Activation of flag-tagged SIRT1 (unknown origin) expressed in HEK293 cells at 10 to 20 ug/mL after 12 hrs by SIRT1-p53 luciferase reporter gene based assay; type: cell-based
[5] = biological target: T1, NAD-dependent protein deacetylase sirtuin-1 (Homo sapiens); test: Activation of SIRT1 (unknown origin) expressed in HEK293 cells assessed as increase in NAD+/NADH ratio at 2.5 to 5 ug/mL after 12 hrs; type: cell-based; procedure, shortened: as §1
[6] = biological target: T1, NAD-dependent protein deacetylase sirtuin-1 (Homo sapiens); test: Activation of flag-tagged SIRT1 (unknown origin) expressed in HEK293 cells at 2.5 to 5 ug/mL after 12 hrs by SIRT1-p53 luciferase reporter gene based assay; type: cell-based
[7] = tested on: HEK293; test: Toxicity against HEK293 cells at 10 to 20 ug/ml; type: cell-based; conditions: human

Row | Activity [2] | Activity [4] | Compound | Activity [1] | Activity [3] | Activity [5] | Activity [6] | Activity [7]
1 |  |  | CC(C)=CCC[C@@](C)(O)[C@H]1CC[C@]2(C)[C@@H]1[C@H](O)C[C@@H]1[C@@]3(C)CC[C@H](O[C@@H]4O[C@H](CO)[C@@H](O)[C@H](O)[C@H]4O[C@@H]4O[C@H](CO)[C@@H](O)[C@H](O)[C@H]4O)C(C)(C)[C@@H]3CC[C@]12C | Dose-dependent effect |  |  |  | 
2 | Active | Active | CC(C)(O)/C=C/C[C@](C)(O)[C@H]1CC[C@]2(C)[C@@H]1C(=O)C[C@@H]1[C@@]3(C)CCC(=O)C(C)(C)[C@@H]3[C@@H](O)C[C@]12C |  | Dose-dependent effect |  |  | 
3 |  |  | CC(C)=CC/C=C(\C)[C@H]1CC[C@]2(C)[C@@H]1[C@H](O)C[C@@H]1[C@@]3(C)CC[C@H](O)C(C)(C)[C@@H]3[C@@H](O)C[C@]12C |  | Dose-dependent effect | Active | Active | Toxic
4 |  |  | CC(C)=CCC[C@](C)(O)[C@H]1CC[C@]2(C)[C@@H]1[C@H](O)C[C@@H]1[C@@]3(C)CC[C@H](O[C@@H]4O[C@H](CO)[C@@H](O)[C@H](O)[C@H]4O[C@@H]4O[C@H](CO)[C@@H](O)[C@H](O)[C@H]4O)C(C)(C)[C@@H]3CC[C@]12C | Active | Dose-dependent effect | Active | Active | Toxic
5 | Active | Active | CC(C)=CCC[C@](C)(O)[C@H]1CC[C@]2(C)[C@@H]1C(=O)C[C@@H]1[C@@]3(C)CCC(=O)C(C)(C)[C@@H]3[C@@H](O)C[C@]12C |  | Dose-dependent effect |  |  | 
